INS-1E GSIS act – GLuc luminescence reporter in INS-1E cells, primary screen for activators of glucose-dependent secretion of insulin; AID 743287; 0.61% of 370,000 active; activation, % at 16.6 µM; INS-1E GLuc reporter insulin secretion, 2-3 h;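 active means lowest replicate activation of at least 40%, so every replicate reaches that level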;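 further: 0% = median of neutral control wells and 100% = median of IBMX positive control wells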
Ecoli rRNA inh – inhibits bacterial ribosomal RNA function over humanized ribosomes | E. coli WT GFP vs humanized-ribosome RFP mutants, fluorescence, 24 h; stronger effect = lower value; DMSO median 0, no signal -100 | GFP signal change (wild-type ribosome), % (concentration not given with the values) | 1.6% of 350,000 active | AID 720706;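 active means significant combined selectivity score with lowered wild-type GFP, culture density cut under 30%, mutant RFP and density less affected; inactive means any of these conditions unmet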
Env fusion inh – blocks HIV Env-driven cell-cell fusion; HeLa-JRFL Env/CEM21 cell fusion, luciferase; inhibition, % at 12.3 µM; 1.1% of 360,000 active;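 active means mean replicate inhibition score of at least 50 and every replicate individually at or above 50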;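 further: 0% = plate neutral controls and 100% = maraviroc near 300 nM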
miR-122 sensor – miR-122 inhibition in Huh7 cells | Huh7 miR-122 Renilla luciferase sensor, 48 h; neutral wells = 0, positive control = 100 | activation (reporter increase), % at 12.5 µM | 0.3% of 340,000 active | AID 602342;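 active means mean replicate activation score at least 90 and every replicate individually at or above 90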;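 further: higher luciferase means less miR-122 activity so hits act as miR-122 inhibitors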
Cneo AK release – causes C. neoformans cell lysis; adenylate kinase release luminescence, 4 h; normalised: neutral wells 0, clomiphene wells 100; lysis activity, % at 15 µM; 0.2% of 360,000 active; AID 651654;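 active means mean lysis activity across replicates of at least 80%, whatever share of replicates individually reach that level; inactive means mean lysis activity below 80%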
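Material – Cryptococcus neoformans yeast cells · Quantity – 5 × 10^6 yeast cells/mL · Buffer or medium – YPD medium · Compound – single dose · Timing – 4 h static compound exposure, 37 °C, read 1 h post-reagent · Signal – adenylate kinase release luminescence · Read-out basis – lysis from increased AK signal · Benchmarks – Clomiphene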
CFTR F508del cor – CFTR F508del correction in bronchial cells | activity (quench increase), % at 7.58 µM | 0.36% of 350,000 active | CFBE cells, YFP halide quenching; stimulated with forskolin plus potentiator P3; % fluorescence drop versus neutral controls;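 active means mean added fluorescence quench of at least 8% versus neutral control, with both replicates also reaching 8%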;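 further: cells transiently co-express mutant CFTR-F508del with the halide-sensitive YFP; corrector assay measuring rescue of mutant channel to the surface after 24 h compound exposure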
Active calls of the source: *; nt = no result given; [ ] = dose if it differs, or a comment. In the library only some 3.1% were active in any assay of this set; here they are far more common.

SMILES | INS-1E GSIS act | Ecoli rRNA inh | Env fusion inh | miR-122 sensor | Cneo AK release | CFTR F508del cor
O=C(Nc1ccccc1)N1CCN(c2nc(-c3ccccc3)ns2)CC1 | -9 | -30* | 5 | nt | nt | -1
Fc1ccc(NC(=S)N2CCOCC2)c(F)c1 | -5 | 3 | -8 | nt | 0 | -6
O=C(NCCCN1CCOCC1)c1cc(S(=O)(=O)N2CCOCC2)c(Cl)cc1Cl | 7 | 11 | -13 | -2 | 0 | 9.0*
C[C@@H]1CCCCO[C@H](CN(C)C(=O)Nc2ccc(C(F)(F)F)cc2)[C@H](C)CN([C@@H](C)CO)C(=O)c2cc(NC(=O)c3ccccc3)ccc2O1 | -12 | -1 | 73*[16.7 µM] | -11[16.7 µM] | 0 | -3
COc1ccc2[nH]c(=O)c(CN(CCO)S(=O)(=O)c3ccc(C)cc3)cc2c1 | 5 | -24* | 12 | nt | nt | 2
C=C(CN(C)C)C(=O)c1cc(C)ccc1C | 90* | 3 | -31 | 9 | nt | 3
Cc1ccc(C)c(C(=O)NCCN(C)C)c1 | nt | nt | 0 | -2 | -2 | nt
CSc1ccccc1NC(=O)c1ccc(CN2CCOCC2)cc1 | -23 | 3 | -6 | 0 | -6 | -1
C[C@H]1CN([C@@H](C)CO)C(=O)c2cccc(NC(=O)C3CCCCC3)c2O[C@@H]1CN(C)Cc1ccc(C(F)(F)F)cc1 | 1 | -3 | nt | 94*[16.7 µM] | -5 | 2
CC(c1ccco1)N(C(=O)C12CC3(C)CC(C)(CC(C)(C3)C1)C2)c1ccccn1 (centres undefined) | nt | nt | 76* | 2 | -2 | nt
C[C@H]1CN([C@@H](C)CO)C(=O)c2cc(-c3ccc(F)cc3)cnc2O[C@H]1CN(C)CC1CCCCC1 | -2 | 5 | 19[16.7 µM] | -8[16.7 µM] | -1 | -2
CCC1Nc2ncnc(N3CCc4ccccc4C3)c2N(Cc2ccc(Cl)cc2)C1=O (centres undefined) | -5 | -17* | -11 | -5 | 1 | 1
Cc1nn(Cc2c(F)c(F)c(F)c(F)c2F)c(C)c1NC(=O)c1ccc(COc2ccccc2Cl)cc1 | 3 | nt | 41 | -8 | 5 | nt
C[C@H](CO)N1C[C@H](C)[C@H](CN(C)Cc2cccc(C(=O)O)c2)OCc2cnnn2CCCC1=O | 5 | -3 | nt | 7[16.7 µM] | 3 | 0
COc1ccc(C(=O)c2cc([N+](=O)[O-])ccc2N2CCN(C)CC2)cc1 | -1 | 11 | -36 | nt | nt | 16*
Cc1ccc2nc(NC(=S)NC(=O)c3ccco3)sc2c1 | -2 | -15* | nt | nt | nt | 3
ClC(Cl)(c1nnnn1-c1ccccc1)c1nnnn1-c1ccccc1 | 139* | nt | -7 | 5 | 0 | nt
O=C1O[C@H](c2ccccc2)[C@H](c2ccccc2)N2[C@H]1[C@@H](C(=O)NC[C@H](O)c1ccccc1)[C@]1(C(=O)Nc3ccc(C#CCCO)cc31)[C@H]2c1ccc(OCCO)cc1 | nt | nt | -23[16.7 µM] | nt | -2 | 0
CC(=O)Nc1ccc(S(=O)(=O)Nc2cccc(-c3csc(C)n3)c2)cc1 | nt | nt | 5 | 283* | 10 | 0
COc1cccc(NC(=O)Nc2ccc3c(c2)C(=O)N(C)[C@H]2CC[C@H](CC(=O)NCCc4ccccc4)O[C@H]2CO3)c1 | -2 | -5 | -8[16.7 µM] | nt | -2 | nt
O=C(CN1CCN(S(=O)(=O)c2ccc(Cl)c(Cl)c2)CC1)N1CCCCC1 | 0 | -3 | nt | -13 | 3 | 2
C[C@@H]1CN([C@@H](C)CO)C(=O)c2cccc(NC(=O)c3ccncc3)c2O[C@H]1CN(C)Cc1ccc(C(F)(F)F)cc1 | 1 | -13 | 36[16.7 µM] | 34[16.7 µM] | -3 | -2
CCCN1C[C@H](C)[C@H](OC)CN(C)C(=O)c2cc(NC(=O)C3CC3)ccc2OC[C@H]1C | -3 | 2 | nt | nt | -15 | 2
CN(C)S(=O)(=O)N1CCN(CC(O)COc2ccc3cc(Br)ccc3c2)CC1 (centres undefined) | nt | nt | nt | -4 | -1 | nt
CCOC(=O)C1CCCN(C(=O)c2csc(-c3ccc4c(c3)CCO4)n2)C1 (centres undefined) | nt | -41* | 23 | 1 | -1 | -2
SMILES | INS-1E GSIS act | Ecoli rRNA inh | Env fusion inh | miR-122 sensor | Cneo AK release | CFTR F508del cor
COc1cc(/C=C2/CCC/C(=C\c3cc(O)c(OC)c(Cl)c3)C2=O)cc(Cl)c1O | nt | nt | 27 | 113* | -1 | nt
COc1ccc(NC(=O)Nc2ccc3c(c2)CC(=O)N([C@@H](C)CO)C[C@@H](C)[C@H](CN(C)C)O3)cc1 | 6 | 2 | nt | -2[16.7 µM] | 51 | 0
C[C@H](CO)N1C[C@H](C)[C@H](CN(C)C(=O)NC2CCCC2)Oc2cc(C#Cc3ccc(F)cc3)ccc2S1(=O)=O | -4 | -5 | 63*[16.7 µM] | 6[16.7 µM] | 1 | 9.7*
CN(C)C(=O)c1cccc(-c2ccc3c(c2)[C@H]2[C@H](CCN2Cc2ccccc2F)[C@@H](CO)N3)c1 | -7 | 2 | nt | -4[16.7 µM] | -22 | 3
CN1C(=O)c2cc(NC(=O)C3CC3)ccc2OC[C@@H]2O[C@@H](CC(=O)NC3CCC3)CC[C@H]21 | 3 | 2 | nt | 48[16.7 µM] | 0 | 0
Cc1nn(-c2ccccc2)c(Cl)c1/C=N/NC(=O)OC(C)(C)C | 3 | -20* | 17 | -6 | 0 | nt
Cc1cccc(C(=O)OCC(=O)NCc2ccco2)c1 | 2 | 9 | 66* | 14 | -1 | -2
C[C@@H]1CN([C@H](C)CO)C(=O)c2cc(N(C)C)ccc2O[C@@H]1CN(C)S(=O)(=O)c1ccc(Cl)cc1 | 0 | -3 | nt | 98*[16.7 µM] | -3 | 1
CCn1cc(C(=O)O)c(=O)c2cc(F)c(N3CCN(C(=S)NC(=O)c4cccc(C)c4)CC3)cc21 | 44* | -58 | -19 | nt | nt | 2
O=C(Nc1nc2ccccc2[nH]1)c1cccc([N+](=O)[O-])c1 | 10 | -9 | -4 | nt | nt | 3
C=C1CCN([C@H](C(=O)O)C(C)C)S(=O)(=O)c2ccccc21 | 9 | 8 | -12 | 1 | 1 | 2
CCCCC(CC)C(=O)Oc1ccc(O)c(C(C)(C)C)c1 (centres undefined) | 511* | -22* | 26 | -13 | 42 | -2
Cc1ccc(-c2nnc(Nc3ccc(CC(N)=O)cc3)c3ccccc23)cc1S(=O)(=O)NCC1CCCO1 (centres undefined) | 12 | -31* | 4 | nt | nt | -1
O=C(CNc1ccc2ccccc2c1)N/N=C/C=C/c1cccc([N+](=O)[O-])c1 | 1 | -15* | 0 | nt | nt | nt
Cc1ccc(F)cc1NC(=O)Nc1cc(C(C)(C)C)nn1C | nt | nt | -1 | -7 | -3 | -4
CC(=O)c1ccc(Nc2nc(=O)c3cccnc3s2)cc1 | nt | nt | nt | 2 | 0 | nt
Cc1nn(Cc2c(F)c(F)c(F)c(F)c2F)c(C)c1NC(=O)c1c(-c2ccccc2)nn(-c2ccccc2)c1C | -23 | nt | 95* | -3 | 5 | nt
O=C(c1cc(Br)ccc1Cl)N1CCN(c2ccccn2)CC1 | -14 | 4 | 10 | 1 | 135* | 1
CCCNC(=O)Nc1ccc2c(c1)C(=O)N(C)C[C@@H](OC)[C@H](C)CN(C(=O)CC)[C@@H](C)CO2 | -1 | 1 | 7[16.7 µM] | -2[16.7 µM] | 1 | -3

Screening results from PubChem.
